In ChEMBL document CHEMBL2434889, “New orally effective 3-(2-nitro)phenylpropanamide analgesic derivatives: synthesis and antinociceptive evaluation” (Eur J Med Chem, 2013):
Activity calls are given as the source filed them.

Experiments:
Mus musculus [1] = experiment: Toxicity in mouse at 3 mg/kg, ip; assay type: organism-based; parameters: dose 3 mg/kg, route intraperitoneal; settings: in vivo
Mus musculus [2] = experiment: Antinociceptive activity in mouse assessed as inhibition of acetic acid-induced writhing response at 3 mg/kg, ip after 10 mins measured for 10 mins; assay type: functional; settings: route intraperitoneal
Summary of the method: (§1)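 Mice (20–24 g) dosed intraperitoneally, then given 0.5% aqueous acetic acid i.p. at 10 ml/kg. Stretches (back arching, pelvic rotation, hind-limb extension) were counted in an observation beaker for 10 min, starting 10 min after the acid. % inhibition is versus the control group. n = 50 mice for control and reference groups, 10 per other treatment. ANOVA with Fisher PLSD.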

Mus musculus [3] = experiment: Antinociceptive activity in mouse assessed as increase of forepaw licking latency at 100 umol/kg, ip measured after 15 to 60 mins by hot plate test; assay type: functional, organism-based
Summary of the method: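 Hot-plate test at 55 °C with groups of 10 mice. Latency to forepaw licking was timed by stopwatch. Baseline was read twice before injection, and only mice reacting within 4–12 s were used. Readings were taken at 15, 30, 45 and 60 min after ip dosing, with a 30 s cutoff. Vehicle was physiological serum; morphine 5 mg/kg served as reference. Data are mean ± SEM, one-way ANOVA with Fisher PLSD.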

Mus musculus [4] = experiment: Antinociceptive activity in mouse assessed as inhibition of acetic acid-induced writhing response at 100 umol/kg, po after 10 mins measured for 10 mins; assay type: functional
Summary of the method: (§2)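 Oral dosing, with 8 mice per treatment group. Writhing was induced by 0.5% aqueous acetic acid i.p. (10 ml/kg). Stretches were tallied over 10 min, beginning 10 min after the acid. % inhibition of constrictions is relative to the control group. Statistics by ANOVA and Fisher PLSD.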

Mus musculus [5] = experiment: Antinociceptive activity in mouse assessed as inhibition of acetic acid-induced writhing response at 33.3 umol/kg, po after 10 mins measured for 10 mins; assay type: functional; summary of the method: as §2
Mus musculus [6] = experiment: Antinociceptive activity in mouse assessed as inhibition of acetic acid-induced writhing response at 10 umol/kg, po after 10 mins measured for 10 mins; assay type: functional; summary of the method: as §2
Mus musculus [7] = experiment: Toxicity in mouse assessed as effect on locomotion at 33 to 100 umol/kg, ip measured after 25 to 35 mins; assay type: organism-based; settings: in vivo
Summary of the method: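 Mice were injected ip with drug or saline and returned at once to photocell-beam cages for 1 h. Horizontal locomotion was scored as cage crossings and analysed over 25–35 min post-treatment, the same window as the writhing counts. Methylphenidate 10 mg/kg and haloperidol 0.5 mg/kg served as stimulant and depressant references. Statistics by Fisher PLSD.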

Mus musculus [8] = experiment: Antinociceptive activity in mouse assessed as inhibition of acetic acid-induced writhing response at 100 umol/kg, ip after 10 mins measured for 10 mins; assay type: functional; summary of the method: as §1
Mus musculus [9] = experiment: Antinociceptive activity in mouse assessed as inhibition of acetic acid-induced writhing response at 15 mg/kg, ip after 10 mins measured for 10 mins; assay type: functional; settings: route intraperitoneal; summary of the method: as §1

Row | Structure (SMILES) | Activity (Mus musculus [1]) | inhibition in vivo at 3 mg/kg (Mus musculus [2]) [%] | also measured
1 | O=C(CCc1ccc2c(c1)OCO2)N1CCCCC1 | Non-toxic | 53 | 
2 | COc1ccc(N2CCN(C(=O)CCc3cc4c(cc3[N+](=O)[O-])OCO4)CC2)cc1 | Non-toxic | 37.2 | Activity (Mus musculus [3]): inactive; inhibition in vivo at 100 µmol/kg (Mus musculus [4]): 40%; inhibition in vivo at 33.3 µmol/kg (Mus musculus [5]): 35.7%; inhibition in vivo at 10 µmol/kg (Mus musculus [6]): 28.6%; Activity (Mus musculus [7]): Non-toxic; inhibition in vivo at 100 µmol/kg (Mus musculus [8]): 50%
3 | CCCCCCNC(=O)CCc1cc2c(cc1[N+](=O)[O-])OCO2 | Non-toxic | 38.6 | inhibition in vivo at 100 µmol/kg (Mus musculus [8]): 26%
4 | COc1ccc(N2CCN(C(=O)CCc3cc4c(cc3N)OCO4)CC2)cc1 | Non-toxic | 21.5 | 
5 | COc1cc(CCC(=O)N2CCOCC2)c([N+](=O)[O-])cc1OC | Non-toxic | 15.3 | 
6 | COc1ccc(CCC(=O)N2CCCCC2)cc1OC | Non-toxic | < 0 | 
7 | O=C(CCc1cc2c(cc1[N+](=O)[O-])OCO2)N1CCN(c2ccc(Cl)c(Cl)c2)CC1 | Non-toxic | 22 | 
8 | O=C(CCc1cc2c(cc1[N+](=O)[O-])OCO2)N1CCN(c2ccc(F)cc2)CC1 | Non-toxic | 14.3 | 
9 | NC(=O)CCc1cc2c(cc1[N+](=O)[O-])OCO2 | Non-toxic | 14.8 | 
10 | O=C(CCc1cc2c(cc1[N+](=O)[O-])OCO2)Nc1ccccc1 | Non-toxic | 12.9 | 
11 | O=C(CCc1cc2c(cc1[N+](=O)[O-])OCO2)Nc1ccccn1 | Non-toxic | 10 | 
12 | COc1cc(CCC(=O)N2CCCCC2)c([N+](=O)[O-])cc1OC | Non-toxic | 33 | inhibition in vivo at 100 µmol/kg (Mus musculus [8]): 39.1%
13 | CC1CCCCN1C(=O)CCc1ccc2c(c1)OCO2 (configuration not stated) | Non-toxic | 20.1 | 
14 | CCOC(=O)CCc1cc2c(cc1[N+](=O)[O-])OCO2 | Non-toxic | 40.5 | 
15 | O=C(CCc1cc2c(cc1[N+](=O)[O-])OCO2)N1CCOCC1 | Non-toxic | 31.4 | 
16 | CC(=O)Oc1ccccc1C(=O)O [ASPIRIN] |  |  | inhibition in vivo at 100 µmol/kg (Mus musculus [4]): 31.2%; inhibition in vivo at 100 µmol/kg (Mus musculus [8]): 59%; inhibition in vivo at 15 mg/kg (Mus musculus [9]): 62.3%
17 | O=C(CCc1cc2c(cc1[N+](=O)[O-])OCO2)N1CCCCC1 | Non-toxic | 25.2 | inhibition in vivo at 100 µmol/kg (Mus musculus [8]): 44.8%
18 | COc1ccc(N2CCN(C(=O)CCc3ccc4c(c3)OCO4)CC2)cc1 | Non-toxic | 2.4 | 
19 | COc1ccccc1N1CCN(C(=O)CCc2cc3c(cc2[N+](=O)[O-])OCO3)CC1 | Non-toxic | 4.8 | 
20 | O=C(CCc1cc2c(cc1[N+](=O)[O-])OCO2)N1CCN(CCO)CC1 | Non-toxic | 32.9 | 
21 | O=C(CCc1cc2c(cc1[N+](=O)[O-])OCO2)N1CCN(c2ccccc2)CC1 | Non-toxic | 21.5 | 
